Reference: ChEMBL document CHEMBL4689842, “EUbOPEN Chemogenomics Library wave 1” (2021)
Several values for one entry are separate records, joined by “and”; a condition that tells them apart may be missing. Identical values can stand only once.

Tested on: Fibroblast
Assay: Multiplex assay against human fibroblast
Type: toxicity, cell-based
In short: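 Four dyes were applied at seeding to live cells: Hoechst33342, BioTracker Green Microtubule Cytoskeleton Dye, MitoTracker Red and Annexin V Alexa Fluor 680. Imaging after compound addition used a CQ1 microscope at 37°C and 5% CO2. CellPathfinder machine-learning gating then sorted cells into Hoechst high-intensity objects or normal cells, normal cells into healthy, pyknosed or fragmented nuclei, and pyknosed cells into mitotic or apoptotic, with tubulin, mitochondrial-mass and membrane-permeability phenotypes given as per cents of healthy-nucleus cells.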

[1] = 12 h, 1 µM, compound concentration 1 uM, replicate 1
[2] = 12 h, 1 µM, compound concentration 1 uM, replicate 2
[3] = 12 h, 10 µM, compound concentration 10 uM, replicate 1
[4] = 12 h, 10 µM, compound concentration 10 uM, replicate 2
[5] = 24 h, 1 µM, compound concentration 1 uM, replicate 1
[6] = 24 h, 1 µM, compound concentration 1 uM, replicate 2
[7] = 24 h, 10 µM, compound concentration 10 uM, replicate 1
[8] = 24 h, 10 µM, compound concentration 10 uM, replicate 2
[9] = 48 h, 10 µM, compound concentration 10 uM, replicate 1
[10] = 48 h, 10 µM, compound concentration 10 uM, replicate 2

**Q.** Which “Population Apoptotic (%)” value [1] does the source give for `CN[C@@H]1C[C@H]2O[C@@](C)([C@@H]1OC)n1c3ccccc3c3c4c(c5c6ccccc6n2c5c31)C(=O)NC4` [STAUROSPORINE] here?
**A.** 75%

**Q.** What about the “Population Fragmented Nuclei (%)” value [1] of the same compound?
**A.** 41%

**Q.** What about the “Population Healthy Nuclei (%)” value [1] of the same compound?
**A.** 14%

**Q.** What about the “Population Hoechst High Intensity Objects (%)” value [1] of the same compound?
**A.** 31%

**Q.** And the “Population Membrane Permeable-Phenotype (%)” value [1]?
**A.** 13%

**Q.** And the “Population Mitochondria Different-Phenotype (%)” value [1]?
**A.** 2%

**Q.** And the “Population Mitotic Cells (%)” value [1]?
**A.** 24%

**Q.** What about the “Population Normal (%)” value [1] of the same compound?
**A.** 68%

**Q.** And the “Population Pyknosed Nuclei (%)” value [1]?
**A.** 43%

**Q.** And the “Population Tubulin-Different-Phenotype (%)” value [1]?
**A.** 10%

**Q.** What about the “Population Apoptotic (%)” value [2] of the same compound?
**A.** 71%

**Q.** What about the “Population Fragmented Nuclei (%)” value [2] of the same compound?
**A.** 48%

**Q.** And the “Population Healthy Nuclei (%)” value [2]?
**A.** 19%

**Q.** And the “Population Hoechst High Intensity Objects (%)” value [2]?
**A.** 46%

**Q.** What about the “Population Membrane Permeable-Phenotype (%)” value [2] of the same compound?
**A.** 47%

**Q.** And the “Population Mitochondria Different-Phenotype (%)” value [2]?
**A.** 11%

**Q.** And the “Population Mitotic Cells (%)” value [2]?
**A.** 28%

**Q.** And the “Population Normal (%)” value [2]?
**A.** 53%

**Q.** What about the “Population Pyknosed Nuclei (%)” value [2] of the same compound?
**A.** 32%

**Q.** What about the “Population Tubulin-Different-Phenotype (%)” value [2] of the same compound?
**A.** 11%

**Q.** And the “Population Apoptotic (%)” value [3]?
**A.** 84% and 63% and 86%

**Q.** What about the “Population Fragmented Nuclei (%)” value [3] of the same compound?
**A.** 30% and 31% and 36%

**Q.** What about the “Population Healthy Nuclei (%)” value [3] of the same compound?
**A.** 9% and 21% and 10%

**Q.** And the “Population Hoechst High Intensity Objects (%)” value [3]?
**A.** 26% and 29% and 21%

**Q.** And the “Population Mitochondria Different-Phenotype (%)” value [3]?
**A.** 0% and 3% and 5%

**Q.** And the “Population Mitotic Cells (%)” value [3]?
**A.** 15% and 36% and 13%

**Q.** What about the “Population Normal (%)” value [3] of the same compound?
**A.** 73%

**Q.** And the “Population Pyknosed Nuclei (%)” value [3]?
**A.** 59% and 46% and 52%

**Q.** What about the “Population Tubulin-Different-Phenotype (%)” value [3] of the same compound?
**A.** 15% and 5%

**Q.** What about the “Population Apoptotic (%)” value [4] of the same compound?
**A.** 77% and 73%

**Q.** And the “Population Fragmented Nuclei (%)” value [4]?
**A.** 48% and 26% and 42%

**Q.** And the “Population Healthy Nuclei (%)” value [4]?
**A.** 14% and 15% and 12%

**Q.** What about the “Population Hoechst High Intensity Objects (%)” value [4] of the same compound?
**A.** 43% and 15%

**Q.** What about the “Population Mitotic Cells (%)” value [4] of the same compound?
**A.** 22% and 26%

**Q.** What about the “Population Normal (%)” value [4] of the same compound?
**A.** 56% and 84%

**Q.** What about the “Population Pyknosed Nuclei (%)” value [4] of the same compound?
**A.** 37% and 57% and 45%

**Q.** What about the “Population Apoptotic (%)” value [5] of the same compound?
**A.** 85%

**Q.** And the “Population Fragmented Nuclei (%)” value [5]?
**A.** 61%

**Q.** And the “Population Healthy Nuclei (%)” value [5]?
**A.** 2%

**Q.** And the “Population Hoechst High Intensity Objects (%)” value [5]?
**A.** 21%

**Q.** What about the “Population Membrane Permeable-Phenotype (%)” value [5] of the same compound?
**A.** 16%

**Q.** And the “Population Mitochondria Different-Phenotype (%)” value [5]?
**A.** 0%

**Q.** What about the “Population Mitotic Cells (%)” value [5] of the same compound?
**A.** 14%

**Q.** What about the “Population Pyknosed Nuclei (%)” value [5] of the same compound?
**A.** 35%

**Q.** What about the “Population Tubulin-Different-Phenotype (%)” value [5] of the same compound?
**A.** 16%

**Q.** What about the “Population Apoptotic (%)” value [6] of the same compound?
**A.** 74%

**Q.** And the “Population Fragmented Nuclei (%)” value [6]?
**A.** 58%

**Q.** And the “Population Healthy Nuclei (%)” value [6]?
**A.** 11%

**Q.** And the “Population Hoechst High Intensity Objects (%)” value [6]?
**A.** 34%

**Q.** What about the “Population Membrane Permeable-Phenotype (%)” value [6] of the same compound?
**A.** 30%

**Q.** What about the “Population Mitochondria Different-Phenotype (%)” value [6] of the same compound?
**A.** 10%

**Q.** And the “Population Mitotic Cells (%)” value [6]?
**A.** 25%

**Q.** And the “Population Normal (%)” value [6]?
**A.** 65%

**Q.** What about the “Population Pyknosed Nuclei (%)” value [6] of the same compound?
**A.** 30%

**Q.** And the “Population Tubulin-Different-Phenotype (%)” value [6]?
**A.** 0%

**Q.** What about the “Population Apoptotic (%)” value [7] of the same compound?
**A.** 92% and 84% and 87%

**Q.** And the “Population Fragmented Nuclei (%)” value [7]?
**A.** 51% and 58% and 59%

**Q.** What about the “Population Healthy Nuclei (%)” value [7] of the same compound?
**A.** 6% and 7%

**Q.** And the “Population Hoechst High Intensity Objects (%)” value [7]?
**A.** 18% and 20% and 22%

**Q.** And the “Population Membrane Permeable-Phenotype (%)” value [7]?
**A.** 30% and 25% and 11%

**Q.** And the “Population Mitochondria Different-Phenotype (%)” value [7]?
**A.** 0% and 3%

**Q.** What about the “Population Mitotic Cells (%)” value [7] of the same compound?
**A.** 7% and 15% and 12%

**Q.** What about the “Population Normal (%)” value [7] of the same compound?
**A.** 81% and 79% and 77%

**Q.** What about the “Population Pyknosed Nuclei (%)” value [7] of the same compound?
**A.** 41% and 34%

**Q.** And the “Population Apoptotic (%)” value [8]?
**A.** 72% and 88% and 77%

**Q.** What about the “Population Healthy Nuclei (%)” value [8] of the same compound?
**A.** 20% and 46% and 37%

**Q.** And the “Population Hoechst High Intensity Objects (%)” value [8]?
**A.** 38% and 27% and 26%

**Q.** And the “Population Membrane Permeable-Phenotype (%)” value [8]?
**A.** 47% and 100% and 92%

**Q.** And the “Population Mitotic Cells (%)” value [8]?
**A.** 27% and 11% and 22%

**Q.** And the “Population Normal (%)” value [8]?
**A.** 61% and 72% and 73%

**Q.** And the “Population Pyknosed Nuclei (%)” value [8]?
**A.** 26% and 36% and 38%

**Q.** What about the “Population Apoptotic (%)” value [9] of the same compound?
**A.** 88% and 84%

**Q.** What about the “Population Fragmented Nuclei (%)” value [9] of the same compound?
**A.** 60% and 64%

**Q.** And the “Population Healthy Nuclei (%)” value [9]?
**A.** 14% and 23%

**Q.** What about the “Population Hoechst High Intensity Objects (%)” value [9] of the same compound?
**A.** 34% and 36%

**Q.** And the “Population Membrane Permeable-Phenotype (%)” value [9]?
**A.** 40% and 37%

**Q.** And the “Population Mitochondria Different-Phenotype (%)” value [9]?
**A.** 6% and 16%

**Q.** And the “Population Mitotic Cells (%)” value [9]?
**A.** 11% and 15%

**Q.** What about the “Population Normal (%)” value [9] of the same compound?
**A.** 65% and 63%

**Q.** What about the “Population Pyknosed Nuclei (%)” value [9] of the same compound?
**A.** 25% and 12%

**Q.** And the “Population Tubulin-Different-Phenotype (%)” value [9]?
**A.** 53% and 54%

**Q.** What about the “Population Apoptotic (%)” value [10] of the same compound?
**A.** 91% and 83%

**Q.** What about the “Population Fragmented Nuclei (%)” value [10] of the same compound?
**A.** 79% and 82%

**Q.** And the “Population Healthy Nuclei (%)” value [10]?
**A.** 10% and 8%

**Q.** And the “Population Hoechst High Intensity Objects (%)” value [10]?
**A.** 44% and 33%

**Q.** And the “Population Membrane Permeable-Phenotype (%)” value [10]?
**A.** 33% and 58%

**Q.** And the “Population Mitochondria Different-Phenotype (%)” value [10]?
**A.** 8% and 0%

**Q.** And the “Population Mitotic Cells (%)” value [10]?
**A.** 8% and 16%

**Q.** What about the “Population Normal (%)” value [10] of the same compound?
**A.** 55% and 66%

**Q.** And the “Population Pyknosed Nuclei (%)” value [10]?
**A.** 10% and 8%

**Q.** What about the “Population Tubulin-Different-Phenotype (%)” value [10] of the same compound?
**A.** 58% and 66%
